Measurements published in ChEMBL document CHEMBL4330076, “Quinazolin-2,4-dione-Based Hydroxamic Acids as Selective Histone Deacetylase-6 Inhibitors for Treatment of Non-Small Cell Lung Cancer” (J Med Chem, 2019).
The source made the active and inactive calls. The calls are words filed in the database; no cut-off is given here.

Tests used:
Homo sapiens = species: Homo sapiens; experiment: Selectivity ratio of IC50 for human full-length recombinant HDAC1 expressed in baculovirus infected Sf9 insect cells to IC50 for human full-length recombinant HDAC6 expressed in baculovirus infected Sf9 insect cells
[1] = tested on: Lewis lung carcinoma cell line; experiment: Decrease in PD-L1 expression in mouse LL/2 cells at 10 uM after 24 hrs by Western blot analysis
[2] = tested on: Lewis lung carcinoma cell line; experiment: Antitumor activity against mouse LL/2 cells implanted in C57BL/6 mouse assessed as tumor growth inhibition at 10 mg/kg, ip qd administered for 5 days; type: functional, organism-based
[3] = molecular target: T1, Protein deacetylase HDAC6 (Mus musculus) (UniProt Q9Z2V5); experiment: Inhibition of HDAC6 in mouse LL/2 cells assessed as reduction in PD-L1 expression at 10 uM after 24 hrs by Western blot analysis; type: cell-based
T1 sequence (whole entry): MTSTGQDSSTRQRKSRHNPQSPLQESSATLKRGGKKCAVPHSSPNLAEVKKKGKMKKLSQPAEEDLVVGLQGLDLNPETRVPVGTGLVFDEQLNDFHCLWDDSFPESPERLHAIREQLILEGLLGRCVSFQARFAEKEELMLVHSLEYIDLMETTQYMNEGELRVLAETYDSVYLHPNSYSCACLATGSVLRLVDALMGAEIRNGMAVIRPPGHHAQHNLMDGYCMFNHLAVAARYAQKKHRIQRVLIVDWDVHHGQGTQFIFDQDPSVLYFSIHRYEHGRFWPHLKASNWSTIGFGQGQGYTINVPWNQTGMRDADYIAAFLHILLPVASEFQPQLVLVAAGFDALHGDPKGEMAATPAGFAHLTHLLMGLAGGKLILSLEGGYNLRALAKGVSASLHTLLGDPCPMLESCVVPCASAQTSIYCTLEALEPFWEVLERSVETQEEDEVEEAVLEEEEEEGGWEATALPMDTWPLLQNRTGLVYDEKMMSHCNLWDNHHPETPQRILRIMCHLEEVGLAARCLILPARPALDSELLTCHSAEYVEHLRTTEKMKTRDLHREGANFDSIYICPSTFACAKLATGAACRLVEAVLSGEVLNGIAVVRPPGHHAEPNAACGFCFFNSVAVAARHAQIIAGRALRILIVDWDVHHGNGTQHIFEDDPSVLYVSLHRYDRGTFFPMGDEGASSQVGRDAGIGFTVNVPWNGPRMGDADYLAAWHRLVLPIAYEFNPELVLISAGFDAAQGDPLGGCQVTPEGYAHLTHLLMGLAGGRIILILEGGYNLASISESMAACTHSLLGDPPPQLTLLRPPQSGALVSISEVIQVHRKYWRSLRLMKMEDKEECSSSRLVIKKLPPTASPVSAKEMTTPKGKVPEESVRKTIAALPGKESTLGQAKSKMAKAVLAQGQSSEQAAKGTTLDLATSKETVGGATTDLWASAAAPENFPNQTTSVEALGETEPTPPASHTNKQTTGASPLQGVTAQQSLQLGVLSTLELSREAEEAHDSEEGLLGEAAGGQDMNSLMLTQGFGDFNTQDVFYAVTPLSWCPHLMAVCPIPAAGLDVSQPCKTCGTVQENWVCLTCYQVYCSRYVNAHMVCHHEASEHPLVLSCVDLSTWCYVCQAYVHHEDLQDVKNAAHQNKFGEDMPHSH

[4] = tested on: Lewis lung carcinoma cell line; experiment: Cytotoxicity against mouse LL/2 cells at 0.8 uM after 72 hrs in presence of paclitaxel by crystal violet staining-based assay; type: functional, cell-based
[5] = molecular target: T1, Protein deacetylase HDAC6 (Mus musculus); experiment: Inhibition of HDAC6 in mouse LL/2 cells assessed as induction of alpha tubulin acetylation at 0.8 uM in presence of paclitaxel after 24 hrs by Western blot analysis relative to control; type: cell-based
[6] = molecular target: T1, Protein deacetylase HDAC6 (Mus musculus); experiment: Inhibition of HDAC6 in mouse LL/2 cells assessed as reduction in PD-L1 expression at 2 to 5 uM in presence of paclitaxel after 24 hrs by Western blot analysis; type: cell-based
[7] = molecular target: Histone deacetylase 1 (Homo sapiens) (UniProt Q13547); experiment: Inhibition of HDAC1 in human A549 cells assessed as effect on histone H3 acetylation level at 1 uM after 24 hrs by Western blot analysis; type: cell-based
[8] = tested on: Lewis lung carcinoma cell line; experiment: Antitumor activity against mouse LL/2 cells implanted in C57BL/6 mouse assessed as tumor growth inhibition at 20 mg/kg, po qd administered for 21 consecutive days; type: functional, organism-based
[9] = tested on: Lewis lung carcinoma cell line; experiment: Cytotoxicity against mouse LL/2 cells at 0.8 uM after 72 hrs in presence of paclitaxel by crystal violet staining-based assay relative to control; type: functional, cell-based
[10] = molecular target: T1, Protein deacetylase HDAC6 (Mus musculus); experiment: Inhibition of HDAC6 in mouse LL/2 cells assessed as induction of alpha tubulin acetylation at 4 uM in presence of paclitaxel after 24 hrs by Western blot analysis relative to control; type: cell-based
[11] = tested on: Lewis lung carcinoma cell line; experiment: Induction of multi-nuclei formation in mouse LL/2 cells at 0.8 uM after 24 hrs in presence of paclitaxel by 4',6-diamidino-2-phenylindole staining-based assay; type: functional, cell-based
[12] = molecular target: T1, Protein deacetylase HDAC6 (Mus musculus); experiment: Inhibition of HDAC6 in mouse LL/2 cells assessed as induction of alpha tubulin acetylation at 0.8 uM after 24 hrs by Western blot analysis relative to control; type: cell-based
[13] = tested on: Lewis lung carcinoma cell line; experiment: Cytotoxicity against mouse LL/2 cells at 0 to 10 uM after 72 hrs in presence of paclitaxel by MTT assay relative to control; type: functional, cell-based
Summary of the method: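 Mouse LL/2 lung cancer cells cultured for 72 h with increasing inhibitor concentrations (0–10 μM) together with paclitaxel. Viability read by MTT. Combination assessed by the Chou-Talalay method as a combination index.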

[14] = molecular target: T1, Protein deacetylase HDAC6 (Mus musculus); experiment: Inhibition of HDAC6 in mouse LL/2 cells assessed as reduction in PD-L1 expression at 2 to 10 uM after 24 hrs by Western blot analysis; type: cell-based

Histone deacetylase 1 (Homo sapiens), sequence (Q13547 whole entry): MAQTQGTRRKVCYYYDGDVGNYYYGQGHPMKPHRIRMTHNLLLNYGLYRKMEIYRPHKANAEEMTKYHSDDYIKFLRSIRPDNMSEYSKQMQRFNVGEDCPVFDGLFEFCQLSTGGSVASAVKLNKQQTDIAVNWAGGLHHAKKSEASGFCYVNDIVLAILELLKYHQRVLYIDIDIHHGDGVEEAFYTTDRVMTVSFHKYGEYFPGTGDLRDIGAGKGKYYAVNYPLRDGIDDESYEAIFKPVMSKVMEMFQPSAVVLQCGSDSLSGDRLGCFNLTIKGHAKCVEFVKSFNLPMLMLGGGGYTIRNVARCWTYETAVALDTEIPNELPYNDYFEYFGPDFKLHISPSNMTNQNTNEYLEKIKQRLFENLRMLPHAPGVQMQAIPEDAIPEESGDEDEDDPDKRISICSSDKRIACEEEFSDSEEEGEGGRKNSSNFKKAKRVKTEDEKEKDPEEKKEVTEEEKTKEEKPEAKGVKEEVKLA

Row | SMILES | Ratio IC50 (Homo sapiens) | other results
1 | COc1ccc2c(=O)n(CCc3ccccc3)c(=O)n(Cc3ccc(C(=O)NO)cc3)c2c1 | 235 | –
2 | O=C(NO)c1ccc(Cn2c(=O)n(CCc3cccc(F)c3)c(=O)c3ccccc32)cc1 | 1320 | –
3 | O=C(NO)c1ccc(Cn2c(=O)n(CCc3ccccc3)c(=O)c3ccc(Cl)cc32)cc1 | 434 | –
4 | O=C(NO)c1cccc(Cn2c(=O)n(CCc3ccccc3)c(=O)c3ccccc32)c1 | > 2 | –
5 | CC(=O)O[C@H]1C(=O)[C@@]2(C)[C@H]([C@H](OC(=O)c3ccccc3)[C@]3(O)C[C@H](OC(=O)[C@H](O)[C@@H](NC(=O)c4ccccc4)c4ccccc4)C(C)=C1C3(C)C)[C@]1(OC(C)=O)CO[C@@H]1C[C@@H]2O | – | Activity [1]: Active; TGI [2]: inactive
6 | O=C(NO)c1cc(Cn2c(=O)n(CCc3ccccc3)c(=O)c3ccccc32)cs1 | > 8 | –
7 | O=C(NO)c1ccc(Cn2c(=O)n(CCc3ccccc3)c(=O)c3ccc(C(F)(F)F)cc32)cc1 | 13 | –
8 | O=C(NO)c1ccc(Cn2c(=O)n(CCc3ccccc3)c(=O)c3cc(F)ccc32)cc1 | 235 | –
9 | O=C(NO)c1ccc(Cn2c(=O)n(CCc3ccc(O)cc3)c(=O)c3ccccc32)cc1 | 1820 | –
10 | O=C(NO)c1ccc(Cn2c(=O)n(CCc3ccccc3)c(=O)c3ccccc32)s1 | 1150 | –
11 | COc1ccc(CCn2c(=O)c3ccccc3n(Cc3ccc(C(=O)NO)cc3)c2=O)cc1 | 369 | –
12 | O=C(NO)c1ccc(Cn2c(=O)n(CCc3ccccc3)c(=O)c3ccc(C4CC4)cc32)cc1 | 86 | –
13 | O=C(NO)c1ccc(Cn2c(=O)n(CCc3ccccc3)c(=O)c3ccc(O)cc32)cc1 | 259 | –
14 | O=C(NO)c1ccc(Cn2c(=O)n(CCc3ccccc3)c(=O)c3cccnc32)cc1 | 384 | –
15 | Cc1ccc2c(=O)n(CCc3ccccc3)c(=O)n(Cc3ccc(C(=O)NO)cc3)c2c1 | 64 | –
16 | O=C(CCCCCCC(=O)Nc1ccccc1)NO | – | inhibition [3]: inactive
17 | O=C(NO)c1ccc(Cn2c(=O)n(CCc3cccc(C(F)(F)F)c3)c(=O)c3ccccc32)cc1 | 529 | Activity [4]: Active
18 | O=C(NO)c1ccc(Cn2c(=O)n(CCc3ccccc3)c(=O)c3ccccc32)cc1 | 2790 | fold change (FC) [5]: 74.7; inhibition [6]: Active; Activity [4]: Active; inhibition [7]: inactive; TGI [8]: inactive; Activity [9]: Active; inhibition [10]: Active; Activity [11]: Active; fold change (FC) [12]: 42.7; Activity [13]: Active; inhibition [14]: Active
19 | O=C(NO)c1ccc(Cn2c(=O)n(CCc3ccccc3)c(=O)c3cc(Cl)ccc32)cc1 | 539 | –
20 | O=C(NO)c1ccc(Cn2c(=O)n(CCc3ccc(F)cc3)c(=O)c3ccccc32)cc1 | 470 | –
21 | O=C(NO)c1ccc(Cn2c(=O)n(CCc3ccccc3)c(=O)c3ccc(F)cc32)cc1 | 1180 | –
22 | O=C(NO)c1ccc(Cn2c(=O)n(CCc3ccccc3)c(=O)c3ccsc32)cc1 | 443 | –
